Assay outcomes as filed in PubChem.
CDK5 inh = inhibitors of human CDK5/p35 kinase; AID 488839; actives 0.01% (n = 330,000); inhibition, % at 10 µM; Recombinant CDK5/p35, ADP-Glo luminescence, 60 min;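 active = highest replicate inhibition of at least 50% and at least 75% of replicates reaching 50%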;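 note: plate controls were DMSO neutral control for no effect and GW8510 at 10 µM for full effect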
GSK3 alpha inh = human GSK-3 alpha kinase inhibition. P49840. ADP-Glo luminescence, 60 min. inhibition, % at 10 µM. actives 0.1% (n = 320,000);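 active = more than half of replicates show inhibition above 20%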;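 note: GST-tagged GSK-3 alpha with peptide substrate and 25 µM ATP; 0% = DMSO neutral wells and 100% = GW8510 positive control wells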
Target sequence (P49840 whole entry, looked up): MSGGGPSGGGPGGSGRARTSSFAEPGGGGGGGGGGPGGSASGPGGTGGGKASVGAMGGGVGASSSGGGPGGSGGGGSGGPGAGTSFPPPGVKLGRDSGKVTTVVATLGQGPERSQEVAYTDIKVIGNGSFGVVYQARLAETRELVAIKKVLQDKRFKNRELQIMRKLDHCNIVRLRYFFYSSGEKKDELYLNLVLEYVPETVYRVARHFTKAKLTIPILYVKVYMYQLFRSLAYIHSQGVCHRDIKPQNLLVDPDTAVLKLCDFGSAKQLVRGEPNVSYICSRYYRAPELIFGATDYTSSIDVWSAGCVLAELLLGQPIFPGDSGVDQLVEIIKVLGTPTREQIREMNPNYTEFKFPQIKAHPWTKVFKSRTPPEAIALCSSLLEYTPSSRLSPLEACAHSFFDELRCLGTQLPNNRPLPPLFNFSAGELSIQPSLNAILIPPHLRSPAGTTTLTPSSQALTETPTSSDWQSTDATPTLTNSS
Env fusion inh = inhibitors of HIV Env-mediated cell fusion; HeLa-JRFL Env/CEM21 cell fusion, luciferase; AID 651610; actives 1.1% (n = 360,000); inhibition, % at 12.3 µM;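 active = mean replicate inhibition score of at least 50 and every replicate individually at or above 50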;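 note: 0% = plate neutral controls and 100% = maraviroc near 300 nM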
GSK3B inh = human GSK3beta kinase inhibition. activity score (negative = inhibition), % at 10 µM. actives 0.038% (n = 300,000). P49841. AID 2097. GST-GSK3beta kinase, ADP-Glo luminescence, 60 min; stronger effect = lower value;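 active = more than half of replicate wells score below -50%, meaning over 50% inhibition versus plate controls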;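 note: 0% = median DMSO wells and -100% = median GW8510 positive control wells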
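Test system: GST-tagged human GSK3beta kinase, cell-free; evaluation: activity score scaled between in-plate DMSO and GW8510 controls; measured by: ADP-Glo luminescence; incubation: 60 min reaction, RT; benchmarks: DMSO and 20 µM GW8510; reagent: peptide substrate plus 25 µM ATP (final); medium: Tris/MgCl2 kinase buffer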
STK33 inh = inhibitors of human STK33 kinase | inhibition, % at 10 µM | Q9BYT3 | purified STK33, MBP phosphorylation, ADP-Glo luminescence | actives 0.073% (n = 320,000);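 active = inhibition at or above 25%, using the most active replicate where run in duplicate; inactive = inhibition below 25%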
GSIS activator = primary screen for activators of insulin secretion dependent on glucose, INS-1E cells, GLuc reporter luminescence. activation, % at 16.6 µM. INS-1E GLuc reporter insulin secretion, 2-3 h. actives 0.61% (n = 370,000);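 active = lowest replicate activation of at least 40%, so every replicate reaches that level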;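 note: 0% = median of neutral control wells and 100% = median of IBMX positive control wells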
Starred values were filed as active, the others as inactive; / = no result shown; ! = not confirmed by another sample; [ ] = remark or other dose. Sampled rows, rich in hits. Any-hit rate of the full collection: about 1.4%.

SMILES | CDK5 inh | GSK3 alpha inh | Env fusion inh | GSK3B inh | STK33 inh | GSIS activator
Cc1ccc(S(=O)(=O)N2CCCCC2)cc1NC(=O)c1cncc(Br)c1 | 1.9 | / | 12.3 | / | / | -3.2
CCC(=O)N1CC(=O)N2[C@H](CO)[C@H](c3ccc(-c4cccnc4)cc3)[C@H]2C1 | / | / | / | / | / | 13.0
C[C@@H]1CN([C@@H](C)CO)C(=O)c2cc(-c3ccncc3)cnc2O[C@H]1CN(C)C(=O)C1CCC1 | / | / | 11.0[16.7 µM] | / | / | 11.7
CCc1nc2c(OCc3ccccc3C(=O)OC)cccn2c1N(C)C(=O)c1ccncc1 | / | / | -0.5 | / | / | 116.6*
C[C@H]1CN([C@@H](C)CO)C(=O)c2c(c3ccccc3n2C)-c2ccccc2CO[C@@H]1CN(C)C(=O)Nc1ccc(F)cc1 | / | / | -14.1[16.7 µM] | / | / | -9.4
COc1ccc(C2=NS(=O)(=O)N(C)C(C(=O)N3C(C)CCCC3C)=C2)cc1 (configuration not stated) | -0.3 | 1.1 | / | 2.7 | 0.0 | -21.1
CO[C@@H]1CN(C)C(=O)c2ccc(NC(C)=O)cc2OC[C@H](C)N(C(=O)C2CC2)C[C@H]1C | / | / | / | / | / | 16.0
COc1ccc(S(=O)(=O)Nc2ccc3c(c2)OCO3)cc1OC | 0.2 | -0.2 | -25.5 | 1.8 | -0.7 | 43.3*
CCN1C(=O)[C@H]2[C@@H](c3ccc(C)cc3)N3C(=O)N(c4cccc(Cl)c4)C(=O)[C@@]3(Cc3ccc(Cl)cc3)[C@H]2C1=O | 0.4 | -0.7 | 58.8* | / | -0.5 | -4.0
C[C@H](CO)N1C[C@H](C)[C@@H](CN(C)C(=O)C2CC2)OCc2ccccc2-c2c(n(C)c3ccccc23)C1=O | / | / | 13.3[16.7 µM] | / | / | -3.4
Cc1ccccc1-c1ccc2c(c1)O[C@H](CN(C)C(=O)Nc1ccc(C(F)(F)F)cc1)[C@H](C)CN([C@@H](C)CO)S2(=O)=O | / | / | 56.1*[16.7 µM] | / | / | -8.1
C[C@H](CO)N1C[C@H](C)[C@H](CN(C)S(=O)(=O)c2cccs2)Oc2ccc(NC(=O)NC3CCCCC3)cc2CC1=O | / | / | 84.2*[16.7 µM] | / | / | -46.0
O=C(c1ccccc1)[C@@H]1[C@@H](C(=O)c2ccc(F)cc2)[C@@]2(C(=O)Nc3ccccc32)[C@H]2c3ccccc3C=CN12 | 1.4 | 1.1 | 70.7* | -4.4 | -0.3 | 1.7
CC(C)CC(=O)Nc1ncc([N+](=O)[O-])s1 | 4.8 | 79.5* | -12.9 | -0.8 | 1.5 | /
Cc1ccccc1-c1ccc(C2[C@@H]3CN(C(=O)Nc4cccc(F)c4)C[C@H]2N3)cc1 (some centres not stated) | / | / | / | / | / | 93.2*!
CSc1ccc(CN(C)C(=O)c2cccc(S(=O)(=O)N3CCN(Cc4ccccc4)CC3)c2)cc1 | -1.1 | -1.5 | 68.9* | -3.5 | 0.7 | -45.1
COc1ccc(C(=O)COC(=O)CSCc2c(C)noc2C)cc1OC | -3.3 | 2.0 | / | -1.1 | 4.4 | 55.4*
C[C@H](CO)N1C[C@H](C)[C@H](CN(C)C(=O)Nc2ccccc2)Oc2ncc(Br)cc2C1=O | / | / | 18.3[16.7 µM] | / | / | 6.8
CC1CCCN(S(=O)(=O)c2ccc(NC(=O)Cc3ccc(S(=O)(=O)N4CCOCC4)s3)cc2)C1 (configuration not stated) | 0.6 | -1.4 | / | -0.3 | -0.5 | -18.5
Cc1c(Br)c([N+](=O)[O-])nn1CC(=O)Nc1sc2c(c1C(=O)OC(C)C)CCCC2 | 1.3 | -2.7 | -30.2 | -1.0 | 1.9 | 46.0*
Cc1noc(C)c1NC(=O)N(C)C[C@@H]1OCCCC[C@H](C)Oc2ccc(NS(=O)(=O)c3ccc(F)cc3)cc2C(=O)N([C@H](C)CO)C[C@@H]1C | / | / | 5.8[16.7 µM] | / | / | 12.9
COc1cccc(S(=O)(=O)N(C)C[C@@H]2Oc3ncc(C#Cc4ccc(F)cc4)cc3C(=O)N([C@H](C)CO)C[C@@H]2C)c1 | / | / | 44.7[16.7 µM] | / | / | -5.9
Cc1nn(-c2ccccc2)c(N2CCCC2)c1/C=N/NC(=S)Nc1ccc(F)cc1 | 2.5 | -1.4 | 6.0 | -1.0 | 0.4 | 74.5*
CCN1C(=O)[C@H]2[C@@H](c3ccc(C(F)(F)F)cc3)N[C@]3(CCCN(Cc4ccccc4)C3=O)[C@H]2C1=O | / | / | 78.3* | / | / | /
CC(C)CCN(C(=O)c1csnn1)C(C(=O)NC1CCCC1)c1ccc(F)cc1 (configuration not stated) | -0.9 | 1.1 | 76.2* | 1.3 | -2.0 | -40.0
SMILES | CDK5 inh | GSK3 alpha inh | Env fusion inh | GSK3B inh | STK33 inh | GSIS activator
CN(C)CCCNc1ccc(-c2cc(Nc3cccc(Cl)c3)ncn2)cn1 | 7.2 | 36.2 | 0.8 | -85.8* | 4.8 | /
C[C@H](CO)N1C[C@H](C)[C@H](CN(C)Cc2ccccc2)OCCCC[C@H](C)Oc2ccc(NC(=O)Nc3ccc4c(c3)OCO4)cc2C1=O | / | / | 57.8*[16.7 µM] | / | / | -28.3
C[C@@H]1CN([C@@H](C)CO)C(=O)c2cccc(NC(=O)Nc3ccc(C(F)(F)F)cc3)c2O[C@H]1CN(C)Cc1ccc(C(=O)O)cc1 | / | / | 0.8[16.7 µM] | / | / | -1.2
Cc1ccc(C)c(CS(=O)(=O)c2cn(CC(=O)N3CCCCC3)c3ccccc23)c1 | -0.6 | -1.6 | 29.9 | 3.6 | 0.5 | 5.2
CCS(=O)(=O)NCC[C@H]1CC[C@H](NS(=O)(=O)c2cccc(Cl)c2)[C@@H](CO)O1 | / | / | -6.4[16.7 µM] | / | / | -5.0
C[C@H](CO)N1C[C@H](C)[C@@H](CN(C)Cc2ccc(C(F)(F)F)cc2)OCCCC[C@H](C)Oc2ccc(NC(=O)Nc3ccc4c(c3)OCO4)cc2C1=O | / | / | 70.9*[16.7 µM] | / | / | -11.6
CCn1c2ccccc2c2cc(/C=C(/C#N)C(N)=S)ccc21 | 0.3 | / | 56.6* | / | / | -15.5
COc1ccccc1CCNCc1ccc(OC)c(OCc2ccccc2)c1 | -4.4 | -1.8 | 73.8* | -0.9 | -0.2 | -16.6
CC(C)NC(=O)N(C)C[C@@H]1Oc2ccc(N(C)C)cc2CC(=O)N([C@@H](C)CO)C[C@H]1C | / | / | -2.1[16.7 µM] | / | / | -6.7
Cc1noc(C)c1S(=O)(=O)N(C)C[C@@H]1Oc2ccc(NC(=O)Nc3ccc(F)cc3)cc2CC(=O)N([C@@H](C)CO)C[C@@H]1C | / | / | 55.3*[16.7 µM] | / | / | -3.3
COc1ccc(S(=O)(=O)N(C)C[C@@H]2OCCCC[C@@H](C)Oc3ccc(NC(=O)Nc4ccccc4)cc3C(=O)N([C@H](C)CO)C[C@H]2C)cc1 | / | / | 75.8*[16.7 µM] | / | / | -12.3
O=C(C[C@H]1C=C[C@@H](NC(=O)c2ccncc2)[C@@H](CO)O1)Nc1ccccc1 | / | / | / | / | / | -1.5
C[C@@H]1CN(C)C(=O)c2cccnc2O[C@H]1CN(C)S(C)(=O)=O | / | / | / | / | / | 1.2
COc1ccc(CCNC(N)=S)cc1OC | -0.6 | -1.5 | / | -0.3 | -0.2 | 52.8*
COc1ccccc1OCCNS(=O)(=O)c1ccc2oc3ccccc3c2c1 | 1.4 | -1.6 | 57.6* | 12.6 | -0.6 | -6.3
CNC(=O)C[C@@H]1CC[C@@H]2[C@H](COC[C@@H](O)CN2C(=O)c2ccc3c(c2)OCO3)O1 | / | / | / | / | / | 5.0
